Reference: ChEMBL document CHEMBL1926607 (J Med Chem, 2011)
pEC50, pKi: −log10 of the molar value. Active and inactive are the calls of the source. The rule behind the calls is not given here.

Tests used:
[1] = target: 5-hydroxytryptamine receptor 2A (Rattus norvegicus, UniProt P14842); experiment: Displacement of [3H]ketanserin from 5HT2A receptor in Sprague-Dawley albinus rat frontal cortex membranes after 15 mins; format: cell membranes, Membrane
Procedure, shortened: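 Rat frontal cortex membranes (male Sprague–Dawley, 180–200 g). Nonspecific binding was set with 1 μM cinanserin.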

[2] = target: T1, 5-hydroxytryptamine receptor 1A (Rattus norvegicus, UniProt P19327); experiment: Displacement of [3H]-8-OH-DPAT from 5-HT1A receptor in Sprague-Dawley albinus rat cerebral cortex membranes after 15 mins; format: cell membranes, Membrane
T1 sequence (P19327 whole entry): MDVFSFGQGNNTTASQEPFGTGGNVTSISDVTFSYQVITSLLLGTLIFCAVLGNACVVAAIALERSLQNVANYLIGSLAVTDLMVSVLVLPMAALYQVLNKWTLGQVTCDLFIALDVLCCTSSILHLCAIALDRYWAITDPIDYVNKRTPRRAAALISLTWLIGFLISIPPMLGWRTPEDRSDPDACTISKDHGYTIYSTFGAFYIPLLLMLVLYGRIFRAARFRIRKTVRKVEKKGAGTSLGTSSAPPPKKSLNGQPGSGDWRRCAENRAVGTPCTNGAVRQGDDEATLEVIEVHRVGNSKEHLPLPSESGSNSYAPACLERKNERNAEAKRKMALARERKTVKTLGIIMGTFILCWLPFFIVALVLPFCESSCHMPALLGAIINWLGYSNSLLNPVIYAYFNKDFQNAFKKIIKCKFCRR

[3] = target: T2, 5-hydroxytryptamine receptor 1A (Homo sapiens) (UniProt P08908); experiment: Partial agonist activity at human 5HT1A receptor expressed in human HeLa cells assessed as inhibition of forskolin-stimulated cAMP production pretreated 20 mins before forskolin challenge measured after 2 hrs by RIA; format: functional, cell-based
T2 sequence (whole entry): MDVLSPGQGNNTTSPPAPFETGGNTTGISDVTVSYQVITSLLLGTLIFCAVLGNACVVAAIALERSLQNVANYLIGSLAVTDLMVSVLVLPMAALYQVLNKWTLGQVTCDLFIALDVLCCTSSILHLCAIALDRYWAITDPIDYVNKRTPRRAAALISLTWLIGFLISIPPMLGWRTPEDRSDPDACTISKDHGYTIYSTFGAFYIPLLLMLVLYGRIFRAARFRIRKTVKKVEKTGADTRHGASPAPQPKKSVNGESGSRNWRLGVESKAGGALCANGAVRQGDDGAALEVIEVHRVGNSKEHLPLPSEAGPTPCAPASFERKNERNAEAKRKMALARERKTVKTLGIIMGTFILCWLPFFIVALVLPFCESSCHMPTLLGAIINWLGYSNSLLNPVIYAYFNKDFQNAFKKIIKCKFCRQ
Procedure, shortened: (§1)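 HeLa cells stably expressing the h5-HT1AR, grown in DMEM with 2 mM glutamine, 1 mM pyruvate and 10% heat-inactivated FCS, and used after 2–3 days at about 7.5 × 10^4 cells/well. After a PBS wash, cells were incubated 10 min in PBS with 0.5 mM isobutylmethylxanthine and 10 μM forskolin, with or without compound. The reaction was stopped with ice-cold ethanol, extracted 2 h and lyophilized; cAMP was measured by RIA.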

[4] = target: T2, 5-hydroxytryptamine receptor 1A (Homo sapiens); experiment: Agonist activity at human 5HT1A receptor expressed in human HeLa cells assessed as inhibition of forskolin-stimulated cAMP production pretreated 20 mins before forskolin challenge measured after 2 hrs by RIA relative to control; format: functional, cell-based
[5] = target: T3, 5-hydroxytryptamine receptor 1A (Homo sapiens, UniProt P08908); experiment: Agonist activity at human 5HT1A receptor expressed in human HeLa cells assessed as inhibition of forskolin-stimulated cAMP production […] measured after 2 hrs by RIA; format: functional, cell-based; procedure, shortened: as §1
T3 sequence (P08908 whole entry): T2 sequence (whole entry)

[6] = Neuroprotective activity in Wistar rat hippocampi primary neuronal cells assessed as protection against serum-deprivation induced cell death at 1 uM after 24 hrs by MTT assay; format: functional, Hippocampus, Primary neuron
Procedure, shortened: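 Mixed neuron-glia cultures from E18 Wistar rat hippocampi (Neurobasal plus 10% FCS), used at 11 days in vitro. Medium replaced by saline to withdraw serum; cells held 24 h with compound. Cell survival measured by MTT reduction, expressed as % protection.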

[7] = Neuroprotective activity in Wistar rat hippocampi primary neuronal cells assessed as protection against glutamate-induced cell death at 1 uM treated 30 min before glutamate challenge measured after 22 hrs by MTT assay; format: functional, Hippocampus, Primary neuron
Procedure, shortened: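 E18 fetal Wistar rat hippocampal neurons in neuron-enriched culture (Neurobasal, 2% B27, poly-L-lysine), used at 11 days in vitro. Compound added 30 min before 1 mM glutamate, exposure 22 h. Survival by MTT (mitochondrial dehydrogenase) read-out, reported as % protection.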

[8] = Neuroprotective activity in Wistar rat hippocampi primary neuronal cells assessed as protection against oxygen-glucose deprivation induced cell death at 1 uM after 18 hrs by MTT assay; format: functional, Hippocampus, Primary neuron

Chain of 5-hydroxytryptamine receptor 2A (P14842 whole entry): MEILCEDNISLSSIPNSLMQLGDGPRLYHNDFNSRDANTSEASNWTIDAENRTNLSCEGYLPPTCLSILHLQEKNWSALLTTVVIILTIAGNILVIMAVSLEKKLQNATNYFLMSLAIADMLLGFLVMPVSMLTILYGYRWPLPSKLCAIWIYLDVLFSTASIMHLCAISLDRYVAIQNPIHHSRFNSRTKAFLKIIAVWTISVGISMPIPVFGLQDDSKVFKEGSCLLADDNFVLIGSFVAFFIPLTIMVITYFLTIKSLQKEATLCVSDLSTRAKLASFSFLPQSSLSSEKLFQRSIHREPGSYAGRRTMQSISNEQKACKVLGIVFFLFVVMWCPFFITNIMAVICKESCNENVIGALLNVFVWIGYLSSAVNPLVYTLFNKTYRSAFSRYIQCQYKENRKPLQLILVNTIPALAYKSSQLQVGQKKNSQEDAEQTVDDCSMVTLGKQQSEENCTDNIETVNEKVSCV

pKi [1]	Emax [4] [%]	Compound	pKi [2]	further results
< 6.00		O=C1C2CCCN2C(=O)N1CCCCNCc1ccc2ccccc2c1 (stereo not given)	7.31	
< 6.00	77.9	O=C1C2CCCCN2C(=O)N1CCCCNCC1CCc2ccccc2O1 (stereo not given)	8.62	Activity [3]: Active
< 6.00	94.8	O=C1CSC(=O)N1CCCCCNCC1CCc2ccccc2O1 (stereo not given)		pEC50 [5]: 7.47
		CCCN(CCC)C1CCc2cccc(O)c2C1 (stereo not given) [8-OH-DPAT]		Activity [6]: 44%; Activity [7]: 37%; Activity [8]: 54%
< 6.00	88.6	O=C1CSC(=O)N1CCCCCCCCNCC1CCc2ccccc2O1 (stereo not given)		pEC50 [5]: 7.59
		O=C1C2CCCN2C(=O)N1CCCCNCc1ccco1 (stereo not given)	< 6.00	
		O=C1C2CCCN2C(=O)N1CCCCNCCc1ccccn1 (stereo not given)	< 6.00	
		O=C1C2CCCN2C(=O)N1CCCCNCc1cccs1 (stereo not given)	< 6.00	
< 6.00		O=C1C2CCCN2C(=O)N1Cc1cccc(CNCC2CCc3ccccc3O2)c1 (stereo not given)		
		O=C1C2CCCN2C(=O)N1CCCCNCCc1cccs1 (stereo not given)	< 6.00	
< 6.00	87	O=C1CSC(=O)N1CCCCCCNCC1CCc2ccccc2O1 (stereo not given)		pEC50 [5]: 7.70
		O=C1C2CCCN2C(=O)N1C/C=C\CNCC1CCc2ccccc2O1 (stereo not given)	6.94	
		O=C1C2CCCN2C(=O)N1CCCCNCCc1ccccc1 (stereo not given)	< 6.00	
< 6.00	75.8	O=C1C2CCCN2C(=O)N1CCCCNCc1ccc2ccccc2n1 (stereo not given)	8.08	Activity [3]: Active
		O=C1C2CCCN2C(=O)N1CC#CCNCC1CCc2ccccc2O1 (stereo not given)	< 6.00	
